According to PMC9380797 (Indian Journal of Nuclear Medicine : IJNM : The Official …, 2022):

Key:
[1] = Blood pharmacokinetics after intravenous administration; format: in vivo, rat; settings: rats, i.v.
Method in brief: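 Male Sprague Dawley rats (200–250 g) given 200 µCi of Tc-99m-labelled test compound via a penile vein. Blood drawn from the ocular vein at intervals over 0–120 min and counted in a well-type scintillation counter, expressed as counts per ml of blood. Peak times read from the activity–time curve.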

[2] = Stability of the radio-complex with pH and time at room temperature; format: physicochemical
Method in brief: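 Labelling: 7.4 MBq pertechnetate added to 20 µg test compound (10% ethanol) with 40 µg SnCl2·2H2O, pH 7, 10 min at room temperature in the dark. pH varied from 2 to 10 and room-temperature stability followed over time. Purity by ITLC: acetone (free pertechnetate) and pyridine:acetic acid:water 3:5:1.5 (hydrolysed fraction); strips counted with a gamma probe. Triplicates, one-way ANOVA.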

[3] = Paper electrophoresis; format: physicochemical; settings: 300V, 1 h
Method in brief: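 Radio-complex spotted at the central point of Whatman No. 1 paper, with sodium phosphate buffer as the mobile phase. Strip dried after the run and activity along it counted in a well-type gamma scintillation […]; the direction of migration indicates charge.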

[4] = Bio-distribution in MNU + TP treated rats; format: in vivo, rat; settings: for percent-specific uptake in the prostate: MNU + TP treated (carcinogen-induced) rats; for ID/g Bladder / ID/g Bone / ID/g Brain / ID/g Heart / ID/g Kidney / ID/g Large intestine / ID/g Liver / ID/g Lung / ID/g Muscle / ID/g Prostate / ID/g Small intestine / ID/g Spleen / ID/g Stomach / ID/g Thyroid: MNU + TP treated rats
[5] = Partition coefficient measurement log Po/w; format: physicochemical
[6] = Bio-distribution in normal control rats; format: in vivo, rat; settings: for ID/g Bladder / ID/g Bone / ID/g Brain / ID/g Heart / ID/g Kidney / ID/g Large intestine / ID/g Liver / ID/g Lung / ID/g Muscle / ID/g Prostate / ID/g Small intestine / ID/g Spleen / ID/g Stomach / ID/g Thyroid: normal control rats; for percent-specific uptake in the prostate: normal healthy rats
Method in brief: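 Healthy adult male Sprague Dawley rats (6–7 weeks, 200–250 g) given 200 µCi of Tc-99m-labelled test compound intravenously via a penile vein. Animals sacrificed at several post-injection times (1, 2, 4 and 6 h). Organs excised, weighed and counted in a well scintillation counter. %ID/g calculated against a standard of the injected dose. n=3, mean ± SD, ANOVA.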

[7] = Plasma protein binding of the radio-complex; format: in vitro ADME; settings: rat plasma, 37°C up to 1 hr
Method in brief: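 Pellet re-suspended in 5% TCA and re-centrifuged. Precipitate and supernatant counted in a well-type gamma counter; binding given as protein-bound percent of total activity.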

time of first peak in blood [1]: 50 s
time of second peak in blood [1]: 50 min
percent radiochemical purity ([2]; pH 2): 92.72%
percent radiochemical purity ([2]; pH 4): 97.24%
percent radiochemical yield ([2]; pH 10): 86.84%
charge of the radio-complex [3]: neutral
ID/g Bladder ([4]; First h): 1.465±0.175 ID/g
ID/g Bladder ([4]; Fourth h): 0.897±0.456 ID/g
ID/g Bladder ([4]; Second h): 0.979±0.247 ID/g
ID/g Bladder ([4]; Sixth h): 0.871±0.578 ID/g
ID/g Bone ([4]; First h): 0.437±0.237 ID/g
ID/g Bone ([4]; Fourth h): 2.24±1.062 ID/g
ID/g Bone ([4]; Second h): 1.381±0.609 ID/g
ID/g Bone ([4]; Sixth h): 2.038±1.163 ID/g
ID/g Brain ([4]; First h): 0.139±0.124 ID/g
ID/g Brain ([4]; Fourth h): 0.149±0.085 ID/g
ID/g Brain ([4]; Second h): 0.257±0.139 ID/g
ID/g Brain ([4]; Sixth h): 0.132±0.048 ID/g
ID/g Heart ([4]; First h): 0.045±0.036 ID/g
ID/g Heart ([4]; Fourth h): 0.231±0.171 ID/g
ID/g Heart ([4]; Second h): 0.404±0.217 ID/g
ID/g Heart ([4]; Sixth h): 0.337±0.054 ID/g
ID/g Kidney ([4]; First h): 6.283±0.746 ID/g
ID/g Kidney ([4]; Fourth h): 7.836±1.861 ID/g
ID/g Kidney ([4]; Second h): 7.37±1.162 ID/g
ID/g Kidney ([4]; Sixth h): 8.08±1.784 ID/g
ID/g Large intestine ([4]; First h): 0.264±0.121 ID/g
ID/g Large intestine ([4]; Fourth h): 0.878±0.439 ID/g
ID/g Large intestine ([4]; Second h): 0.383±0.034 ID/g
ID/g Large intestine ([4]; Sixth h): 0.973±0.641 ID/g
ID/g Liver ([4]; First h): 3.48±0.676 ID/g
ID/g Liver ([4]; Fourth h): 8.693±0.784 ID/g
ID/g Liver ([4]; Second h): 6.767±0.496 ID/g
ID/g Liver ([4]; Sixth h): 9.673±0.457 ID/g
ID/g Lung ([4]; First h): 2.903±0.553 ID/g
ID/g Lung ([4]; Fourth h): 1.263±0.253 ID/g
ID/g Lung ([4]; Second h): 2.44±0.216 ID/g
ID/g Lung ([4]; Sixth h): 1.2±0.07 ID/g
ID/g Muscle ([4]; First h): 0.097±0.075 ID/g
ID/g Muscle ([4]; Fourth h): 0.330±0.194 ID/g
ID/g Muscle ([4]; Second h): 0.262±0.023 ID/g
ID/g Muscle ([4]; Sixth h): 0.310±0.022 ID/g
ID/g Prostate ([4]; First h): 0.913±0.172 ID/g
ID/g Prostate ([4]; Fourth h): 0.857±0.091 ID/g
ID/g Prostate ([4]; Second h): 0.825±0.110 ID/g
ID/g Prostate ([4]; Sixth h): 0.673±0.064 ID/g
ID/g Small intestine ([4]; First h): 0.482±0.554 ID/g
ID/g Small intestine ([4]; Fourth h): 0.400±0.015 ID/g
ID/g Small intestine ([4]; Second h): 0.563±0.037 ID/g
ID/g Small intestine ([4]; Sixth h): 0.378±0.193 ID/g
ID/g Spleen ([4]; First h): 3.873±0.600 ID/g
ID/g Spleen ([4]; Fourth h): 4.61±0.026 ID/g
ID/g Spleen ([4]; Second h): 6.76±0.911 ID/g
ID/g Spleen ([4]; Sixth h): 8.77±0.645 ID/g
ID/g Stomach ([4]; First h): 0.142±0.038 ID/g
ID/g Stomach ([4]; Fourth h): 0.112±0.033 ID/g
ID/g Stomach ([4]; Second h): 0.091±0.029 ID/g
ID/g Stomach ([4]; Sixth h): 0.069±0.023 ID/g
ID/g Thyroid ([4]; First h): 0.356±0.163 ID/g
ID/g Thyroid ([4]; Fourth h): 0.654±0.099 ID/g
ID/g Thyroid ([4]; Second h): 0.698±0.037 ID/g
ID/g Thyroid ([4]; Sixth h): 0.684±0.198 ID/g
Log Po/w [5]: 0.118 ± 0.045
ID/g Bladder ([6]; First h): 1.758±0.706 ID/g
ID/g Bladder ([6]; Fourth h): 1.121±0.896 ID/g
ID/g Bladder ([6]; Second h): 1.71±0.550 ID/g
ID/g Bladder ([6]; Sixth h): 1.840±0.724 ID/g
ID/g Bone ([6]; First h): 1.77±0.14 ID/g
ID/g Bone ([6]; Fourth h): 0.163±0.011 ID/g
ID/g Bone ([6]; Second h): 0.694±0.077 ID/g
ID/g Bone ([6]; Sixth h): 0.59±0.085 ID/g
ID/g Brain ([6]; First h): 0.217±0.065 ID/g
ID/g Brain ([6]; Fourth h): 0.133±0.027 ID/g
ID/g Brain ([6]; Second h): 0.064±0.005 ID/g
ID/g Brain ([6]; Sixth h): 0.096±0.074 ID/g
ID/g Heart ([6]; First h): 0.416±0.005 ID/g
ID/g Heart ([6]; Fourth h): 0.535±0.274 ID/g
ID/g Heart ([6]; Second h): 0.547±0.065 ID/g
ID/g Heart ([6]; Sixth h): 0.557±0.061 ID/g
ID/g Kidney ([6]; First h): 7.476±1.300 ID/g
ID/g Kidney ([6]; Fourth h): 13.726±2.948 ID/g
ID/g Kidney ([6]; Second h): 9.093±0.897 ID/g
ID/g Kidney ([6]; Sixth h): 15.403±2.545 ID/g
ID/g Large intestine ([6]; First h): 0.654±0.294 ID/g
ID/g Large intestine ([6]; Fourth h): 0.635±0.079 ID/g
ID/g Large intestine ([6]; Second h): 0.691±0.178 ID/g
ID/g Large intestine ([6]; Sixth h): 0.915±0.186 ID/g
ID/g Liver ([6]; First h): 4.44±0.836 ID/g
ID/g Liver ([6]; Fourth h): 9.423±1.188 ID/g
ID/g Liver ([6]; Second h): 5.293±1.504 ID/g
ID/g Liver ([6]; Sixth h): 13.303±1.618 ID/g
ID/g Lung ([6]; First h): 3.145±0.465 ID/g
ID/g Lung ([6]; Fourth h): 3.354±2.237 ID/g
ID/g Lung ([6]; Second h): 7.207±4.919 ID/g
ID/g Lung ([6]; Sixth h): 4.292±1.191 ID/g
ID/g Muscle ([6]; First h): 0.337±0.003 ID/g
ID/g Muscle ([6]; Fourth h): 0.126±0.015 ID/g
ID/g Muscle ([6]; Second h): 0.462±0.241 ID/g
ID/g Muscle ([6]; Sixth h): 0.160±0.06 ID/g
ID/g Prostate ([6]; First h): 0.303±0.017 ID/g
ID/g Prostate ([6]; Fourth h): 0.298±0.079 ID/g
ID/g Prostate ([6]; Second h): 0.518±0.133 ID/g
ID/g Prostate ([6]; Sixth h): 0.269±0.182 ID/g
ID/g Small intestine ([6]; First h): 0.639±0.277 ID/g
ID/g Small intestine ([6]; Fourth h): 0.659±0.150 ID/g
ID/g Small intestine ([6]; Second h): 1.276±0.526 ID/g
ID/g Small intestine ([6]; Sixth h): 0.944±0.074 ID/g
ID/g Spleen ([6]; First h): 4.002±0.245 ID/g
ID/g Spleen ([6]; Fourth h): 8.33±1.334 ID/g
ID/g Spleen ([6]; Second h): 5.816±0.886 ID/g
ID/g Spleen ([6]; Sixth h): 9.04±1.165 ID/g
ID/g Stomach ([6]; First h): 0.124±0.065 ID/g
ID/g Stomach ([6]; Fourth h): 0.094±0.045 ID/g
ID/g Stomach ([6]; Second h): 0.101±0.042 ID/g
ID/g Stomach ([6]; Sixth h): 0.091±0.013 ID/g
ID/g Thyroid ([6]; First h): 0.35±0.053 ID/g
ID/g Thyroid ([6]; Fourth h): 0.422±0.095 ID/g
ID/g Thyroid ([6]; Second h): 0.512±0.106 ID/g
ID/g Thyroid ([6]; Sixth h): 0.031±0.007 ID/g
percent-specific uptake in the prostate ([6]; 1 h after administration): 0.303%
percent-specific uptake in the prostate ([6]; 2 h after administration): 0.518%
percent-specific uptake in the prostate ([6]; 4 h after administration): 0.298%
percent-specific uptake in the prostate ([6]; 6 h after administration): 0.269%
Plasma protein binding [7]: 86.23 ± 7.08%
Substance: Tc-99m-17-oxo-17a-aza-D-homo-5-androsten-3 β-ylphenoxyacetate [Tc-99m-17a-aza steroid]
percent-specific uptake in the prostate ([4]; 1 h after administration): 0.913%
percent-specific uptake in the prostate ([4]; 2 h after administration): 0.825%
percent-specific uptake in the prostate ([4]; 4 h after administration): 0.857%
percent-specific uptake in the prostate ([4]; 6 h after administration): 0.673%
